Legend:
Type in all cases: functional
Malme-3M = assay: Cytotoxicity against human MALME-3M cells assessed as cell growth at 10 uM after 48 hrs by SRB assay relative to control; settings: read-out: Activity
Procedure, shortened: (§1)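 First-stage NCI-60 screen by the NCI Developmental Therapeutics Program. Each compound was tested once at a single concentration of 10 μM against the 60-cell-line panel. Growth percentage was reported for each cell line.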

SK-MEL-28 = assay: Cytotoxicity against human SK-MEL-28 cells assessed as cell growth at 10 uM after 48 hrs by SRB assay relative to control; settings: SK-MEL-28, 48 h, read-out: Activity
Procedure, shortened: (§2)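 First-stage NCI DTP one-dose screen against the 60 human tumour cell line panel. Compounds were tested at a single 10 μM level, and results are given as growth percentage.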

SK-MEL-5 = assay: Cytotoxicity against human SK-MEL-5 cells assessed as cell growth at 10 uM after 48 hrs by SRB assay relative to control; settings: SK-MEL-5, 48 h, read-out: Activity; procedure, shortened: as §2
UACC-62 = assay: Cytotoxicity against human UACC62 cells assessed as cell growth at 10 uM after 48 hrs by SRB assay relative to control; settings: UACC-62, 48 h, read-out: Activity
Procedure, shortened: (§3)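 NCI-60 one-dose screen run by NCI DTP: each cell line exposed to a single 10 µM dose, and percentage growth recorded against untreated growth.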

IGROV-1 = assay: Cytotoxicity against human IGROV1 cells assessed as cell growth at 10 uM after 48 hrs by SRB assay relative to control; settings: IGROV-1, 48 h, read-out: Activity; procedure, shortened: as §1
OVCAR-3 = assay: Cytotoxicity against human OVCAR3 cells assessed as cell growth at 10 uM after 48 hrs by SRB assay relative to control; settings: OVCAR-3, 48 h, read-out: Activity; procedure, shortened: as §2
OVCAR-8 = assay: Cytotoxicity against human OVCAR8 cells assessed as cell growth at 10 uM after 48 hrs by SRB assay relative to control; settings: OVCAR-8, 48 h, read-out: Activity; procedure, shortened: as §2
CAKI-1 = assay: Cytotoxicity against human Caki1 cells assessed as cell growth at 10 uM after 48 hrs by SRB assay relative to control; settings: CAKI-1, 48 h, read-out: Activity; procedure, shortened: as §1
RXF 393 = assay: Cytotoxicity against human RXF393 cells assessed as cell growth at 10 uM after 48 hrs by SRB assay relative to control; settings: RXF 393, 48 h, read-out: Activity; procedure, shortened: as §2
SN12C = assay: Cytotoxicity against human SN12C cells assessed as cell growth at 10 uM after 48 hrs by SRB assay relative to control; settings: read-out: Activity; procedure, shortened: as §2
TK-10 = assay: Cytotoxicity against human TK10 cells assessed as cell growth at 10 uM after 48 hrs by SRB assay relative to control; settings: TK-10, 48 h, read-out: Activity; procedure, shortened: as §3
UO-31 = assay: Cytotoxicity against human UO31 cells assessed as cell growth at 10 uM after 48 hrs by SRB assay relative to control; settings: UO-31, 48 h, read-out: Activity; procedure, shortened: as §3
DU-145 = assay: Cytotoxicity against human DU145 cells assessed as cell growth at 10 uM after 48 hrs by SRB assay relative to control; settings: DU-145, 48 h, read-out: Activity; procedure, shortened: as §1
MCF7 = assay: Cytotoxicity against human MCF7 cells assessed as cell growth at 10 uM after 48 hrs by SRB assay relative to control; settings: MCF7, 48 h, read-out: Activity; procedure, shortened: as §1
BT-549 = assay: Cytotoxicity against human BT549 cells assessed as cell growth at 10 uM after 48 hrs by SRB assay relative to control; settings: BT-549, 48 h, read-out: Activity; procedure, shortened: as §1
K562 = assay: Cytotoxicity against human K562 cells assessed as cell growth at 10 uM after 48 hrs by SRB assay relative to control; settings: K562, 48 h, read-out: Activity; procedure, shortened: as §1
RPMI-8226 = assay: Cytotoxicity against human RPMI8226 cells assessed as cell growth at 10 uM after 48 hrs by SRB assay relative to control; settings: RPMI-8226, 48 h, read-out: Activity; procedure, shortened: as §2
SR = assay: Cytotoxicity against human SR cells assessed as cell growth at 10 uM after 48 hrs by SRB assay relative to control; settings: read-out: Activity; procedure, shortened: as §3
HOP-92 = assay: Cytotoxicity against human HOP92 cells assessed as cell growth at 10 uM after 48 hrs by SRB assay relative to control; settings: HOP-92, 48 h, read-out: Activity; procedure, shortened: as §1
NCI-H23 = assay: Cytotoxicity against human NCI-H23 cells assessed as cell growth at 10 uM after 48 hrs by SRB assay relative to control; settings: NCI-H23, 48 h, read-out: Activity; procedure, shortened: as §2
NCI-H460 = assay: Cytotoxicity against human NCI-H460 cells assessed as cell growth at 10 uM after 48 hrs by SRB assay relative to control; settings: NCI-H460, 48 h, read-out: Activity; procedure, shortened: as §2
COLO 205 = assay: Cytotoxicity against human COLO205 cells assessed as cell growth at 10 uM after 48 hrs by SRB assay relative to control; settings: COLO 205, 48 h, read-out: Activity; procedure, shortened: as §1
HCC 2998 = assay: Cytotoxicity against human HCC2998 cells assessed as cell growth at 10 uM after 48 hrs by SRB assay relative to control; settings: HCC 2998, 48 h, read-out: Activity; procedure, shortened: as §1
HCT-116 = assay: Cytotoxicity against human HCT116 cells assessed as cell growth at 10 uM after 48 hrs by SRB assay relative to control; settings: HCT-116, 48 h, read-out: Activity; procedure, shortened: as §1
HT-29 = assay: Cytotoxicity against human HT-29 cells assessed as cell growth at 10 uM after 48 hrs by SRB assay relative to control; settings: HT-29, 48 h, read-out: Activity; procedure, shortened: as §1
SF-268 = assay: Cytotoxicity against human SF268 cells assessed as cell growth at 10 uM after 48 hrs by SRB assay relative to control; settings: SF-268, 48 h, read-out: Activity; procedure, shortened: as §2
SNB-75 = assay: Cytotoxicity against human SNB75 cells assessed as cell growth at 10 uM after 48 hrs by SRB assay relative to control; settings: SNB-75, 48 h, read-out: Activity; procedure, shortened: as §3
U-251 = assay: Cytotoxicity against human U251 cells assessed as cell growth at 10 uM after 48 hrs by SRB assay relative to control; settings: U-251, 48 h, read-out: Activity; procedure, shortened: as §3
LOX IMVI = assay: Cytotoxicity against human LOXIMVI cells assessed as cell growth at 10 uM after 48 hrs by SRB assay relative to control; settings: read-out: Activity; procedure, shortened: as §1

Structure (SMILES) | growth at 10 µM (Malme-3M) | growth at 10 µM (SK-MEL-28) | growth at 10 µM (SK-MEL-5) | growth at 10 µM (UACC-62) | growth at 10 µM (IGROV-1) | growth at 10 µM (OVCAR-3) | growth at 10 µM (OVCAR-8) | growth at 10 µM (CAKI-1) | growth at 10 µM (RXF 393) | growth at 10 µM (SN12C) | growth at 10 µM (TK-10) | growth at 10 µM (UO-31) | growth at 10 µM (DU-145) | growth at 10 µM (MCF7) | growth at 10 µM (BT-549) | growth at 10 µM (K562) | growth at 10 µM (RPMI-8226) | growth at 10 µM (SR) | growth at 10 µM (HOP-92) | growth at 10 µM (NCI-H23) | other results
COc1ccc(Sc2cc3c(c4nsnc24)C(=O)c2ccccc2C3=O)cc1 | 89.5% | 116% | 106% | 109% | 103% | 110% | 99.5% | 108% | 109% | 107% | 136% | 68.3% | 112% | 93.8% | 92.9% | 92% | 101% | 102% | 91.4% | 89.1% | growth at 10 µM (NCI-H460): 107%; growth at 10 µM (COLO 205): 112%; growth at 10 µM (HCC 2998): 107%; growth at 10 µM (HCT-116): 94.6%; growth at 10 µM (HT-29): 101%; growth at 10 µM (SF-268): 94.8%; growth at 10 µM (SNB-75): 79%; growth at 10 µM (U-251): 103%; growth at 10 µM (LOX IMVI): 90.2%
O=C1c2ccccc2C(=O)c2c1cc(Sc1cc(Cl)ccc1Cl)c1nsnc21 | 94.3% | 123% | 109% | 94.1% | 78.1% | 99.4% | 85.1% | 108% | 91.5% | 96.7% | 112% | 91.5% | 102% | 85.2% | 79.7% | 47.8% | 77.2% | 41.1% | 65.1% | 74.6% | growth at 10 µM (NCI-H460): 101%; growth at 10 µM (COLO 205): 110%; growth at 10 µM (HCC 2998): 109%; growth at 10 µM (HCT-116): 81.9%; growth at 10 µM (HT-29): 106%; growth at 10 µM (SF-268): 83%; growth at 10 µM (SNB-75): 47%; growth at 10 µM (U-251): 63.6%; growth at 10 µM (LOX IMVI): 73%

— ChEMBL document CHEMBL3621107, “Ring fusion strategy for synthesis and lead optimization of sulfur-substituted anthra[1,2-c][1,2,5]thiadiazole-6,11-dione derivatives as promising scaffold of antitumor agents” (Eur J Med Chem, 2015)
